Laboratory results reported in ChEMBL document CHEMBL1275445, “Low beta-lactamase-negative ampicillin-resistant Haemophilus influenzae strains are best detected by testing amoxicillin susceptibility by the broth microdilution method” (2008).
Values after ≈ are worked out from the molar mass of the structure shown.

Tests used:
Type in all cases: functional
[1] = system: Haemophilus influenzae; assay: Antibacterial activity against Beta-lactamase negative Haemophilus influenzae harboring fst1 mutant gene assessed as susceptible isolates after 20 to 24 hrs by broth microdilution method
Summary of the method: (§1)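 Broth microdilution per CLSI on clinical H. influenzae isolates genotyped by ftsI/blaTEM PCR and sequencing. Medium: Mueller-Hinton broth with HTM supplement and yeast extract (5%). Inoculum about 5 x 10^5 CFU/ml, confirmed by colony counts on chocolate agar. Incubation 35°C, 20 to 24 h, 5% CO2. MIC was the lowest concentration inhibiting growth. Amoxicillin-clavulanic acid tested at 2:1. β-lactamase status determined by nitrocefin test.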

[2] = system: Haemophilus influenzae; assay: Antibacterial activity against Beta-lactamase negative Haemophilus influenzae isolate harboring fst1 mutant gene after 20 to 24 hrs by broth microdilution method in presence of clavulanic acid
Summary of the method: (§2)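 Broth microdilution per CLSI, with plates incubated in 5% CO2. Mueller-Hinton broth with HTM supplement and yeast extract (5%). Inoculum about 5 x 10^5 CFU/ml, checked by colony counts on chocolate agar. Amoxicillin-clavulanic acid at 2:1 ratio. 35°C, 20 to 24 h. MIC is the lowest concentration inhibiting growth. Isolates genotyped for ftsI/blaTEM by sequencing; β-lactamase by nitrocefin test.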

[3] = system: Haemophilus influenzae; assay: Antibacterial activity against Beta-lactamase positive Haemophilus influenzae isolate harboring fst1 mutant gene after 20 to 24 hrs by broth microdilution method; summary of the method: as §1
[4] = system: Haemophilus influenzae; assay: Antibacterial activity against Beta-lactamase negative Haemophilus influenzae isolate after 20 to 24 hrs by Etest method in presence of clavulanic acid
Summary of the method: (§3)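 Etest on clinical H. influenzae isolates genotyped for ftsI and blaTEM by PCR and sequencing; β-lactamase status by nitrocefin chromogenic test. Colonies from overnight chocolate agar suspended in saline to McFarland 0.5, swabbed confluently onto 150-mm agar plates, strips placed radially; 35°C, 5% CO2, 20 to 24 h. MIC read where inhibition ellipse meets strip, rounded up to next log2 concentration.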

[5] = system: Haemophilus influenzae; assay: Antibacterial activity against Beta-lactamase negative Haemophilus influenzae assessed as susceptible isolates after 20 to 24 hrs by Etest method
Summary of the method: (§4)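 Confluent swab of agar plates with saline suspension of overnight chocolate-agar colonies at McFarland 0.5; Etest strips placed radially; 35°C, 5% CO2, 20–24 h. MIC read where the inhibition ellipse meets the strip, rounded up to next log2 concentration. β-lactamase status by nitrocephin chromogenic cephalosporin test; genotype by ftsI/blaTEM sequencing.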

[6] = system: Haemophilus influenzae; assay: Antibacterial activity against Beta-lactamase negative Haemophilus influenzae isolate harboring fst1 mutant gene after 20 to 24 hrs by Etest method
Summary of the method: (§5)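 Etest on clinical H. influenzae isolates genotyped by ftsI/blaTEM sequencing. Overnight chocolate-agar colonies were suspended in saline to McFarland 0.5 and swabbed confluently onto 150-mm agar plates. Strips were placed radially, then plates incubated at 35°C in 5% CO2 for 20 to 24 h. MIC read where the inhibition ellipse meets the strip. Values rounded up to the next log2 step.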

[7] = system: Haemophilus influenzae; assay: Antibacterial activity against Beta-lactamase negative Haemophilus influenzae isolate after 20 to 24 hrs by broth microdilution method; summary of the method: as §1
[8] = system: Haemophilus influenzae; assay: Antibacterial activity against Beta-lactamase positive Haemophilus influenzae isolate harboring fst1 mutant gene after 20 to 24 hrs by Etest method in presence of clavulanic acid; summary of the method: as §3
[9] = system: Haemophilus influenzae; assay: Antibacterial activity against Beta-lactamase positive Haemophilus influenzae isolate harboring fst1 mutant gene after 20 to 24 hrs by broth microdilution method in presence of clavulanic acid; summary of the method: as §2
[10] = system: Haemophilus influenzae; assay: Antibacterial activity against Beta-lactamase positive Haemophilus influenzae assessed as susceptible isolates after 20 to 24 hrs by broth microdilution method; summary of the method: as §1
[11] = system: Haemophilus influenzae; assay: Antibacterial activity against Beta-lactamase positive Haemophilus influenzae isolate after 20 to 24 hrs by Etest method in presence of clavulanic acid; summary of the method: as §3
[12] = system: Haemophilus influenzae; assay: Antibacterial activity against Beta-lactamase positive Haemophilus influenzae isolate after 20 to 24 hrs by broth microdilution method in presence of clavulanic acid; summary of the method: as §2
[13] = system: Haemophilus influenzae; assay: Antibacterial activity against Beta-lactamase negative Haemophilus influenzae isolate harboring fst1 mutant gene after 20 to 24 hrs by broth microdilution method; summary of the method: as §1
[14] = system: Haemophilus influenzae; assay: Antibacterial activity against Beta-lactamase negative Haemophilus influenzae isolate harboring fst1 mutant gene after 20 to 24 hrs by Etest method in presence of clavulanic acid; summary of the method: as §3
[15] = system: Haemophilus influenzae; assay: Antibacterial activity against Beta-lactamase negative Haemophilus influenzae assessed as susceptible isolates after 20 to 24 hrs by broth microdilution method
Summary of the method: (§6)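 CLSI broth microdilution in Mueller-Hinton broth with HTM supplement and yeast extract (5%), inoculum about 5 x 10^5 CFU/ml (checked by colony counts on chocolate agar); 35°C, 20–24 h in 5% CO2. MIC = lowest concentration inhibiting growth; amoxicillin-clavulanic acid at 2:1. β-lactamase status by nitrocephin test.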

[16] = system: Haemophilus influenzae; assay: Antibacterial activity against Beta-lactamase positive Haemophilus influenzae isolate after 20 to 24 hrs by Etest method; summary of the method: as §5
[17] = system: Haemophilus influenzae; assay: Antibacterial activity against Beta-lactamase positive Haemophilus influenzae assessed as resistant isolates after 20 to 24 hrs by Etest method; summary of the method: as §5
[18] = system: Haemophilus influenzae; assay: Antibacterial activity against Beta-lactamase positive Haemophilus influenzae isolate after 20 to 24 hrs by broth microdilution method; summary of the method: as §6
[19] = system: Haemophilus influenzae; assay: Antibacterial activity against Beta-lactamase negative Haemophilus influenzae isolate after 20 to 24 hrs by Etest method; summary of the method: as §5
[20] = system: Haemophilus influenzae; assay: Antibacterial activity against Beta-lactamase positive Haemophilus influenzae assessed as susceptible isolates after 20 to 24 hrs by Etest method; summary of the method: as §4
[21] = system: Haemophilus influenzae; assay: Antibacterial activity against Beta-lactamase negative Haemophilus influenzae harboring fst1 mutant gene assessed as susceptible isolates after 20 to 24 hrs by Etest method; summary of the method: as §5
[22] = system: Haemophilus influenzae; assay: Antibacterial activity against Beta-lactamase negative Haemophilus influenzae isolate after 20 to 24 hrs by broth microdilution method in presence of clavulanic acid; summary of the method: as §2
[23] = system: Haemophilus influenzae; assay: Antibacterial activity against Beta-lactamase positive Haemophilus influenzae isolate harboring fst1 mutant gene after 20 to 24 hrs by Etest method; summary of the method: as §5
[24] = system: Haemophilus influenzae; assay: Antibacterial activity against Beta-lactamase negative Haemophilus influenzae harboring fst1 mutant gene assessed as resistant isolates after 20 to 24 hrs by broth microdilution method; summary of the method: as §1
[25] = system: Haemophilus influenzae; assay: Antibacterial activity against Beta-lactamase negative Haemophilus influenzae with PBP3 mutation
[26] = system: Haemophilus influenzae; assay: Antibacterial activity against Beta-lactamase positive Haemophilus influenzae harboring fst1 mutant gene assessed as resistant isolates after 20 to 24 hrs by broth microdilution method; summary of the method: as §1
[27] = system: Haemophilus influenzae; assay: Antibacterial activity against Beta-lactamase negative Haemophilus influenzae assessed as resistant isolates after 20 to 24 hrs by Etest method
[28] = system: Haemophilus influenzae; assay: Antibacterial activity against Beta-lactamase positive Haemophilus influenzae harboring fst1 mutant gene assessed as susceptible isolates after 20 to 24 hrs by broth microdilution method; summary of the method: as §1
[29] = system: Haemophilus influenzae; assay: Antibacterial activity against Beta-lactamase negative Haemophilus influenzae harboring fst1 mutant gene assessed as resistant isolates after 20 to 24 hrs by Etest method; summary of the method: as §5
[30] = system: Haemophilus influenzae; assay: Antibacterial activity against Beta-lactamase negative Haemophilus influenzae assessed as resistant isolates after 20 to 24 hrs by broth microdilution method; summary of the method: as §1
[31] = system: Haemophilus influenzae; assay: Antibacterial activity against Beta-lactamase positive Haemophilus influenzae harboring fst1 mutant gene assessed as susceptible isolates after 20 to 24 hrs by Etest method; summary of the method: as §5
[32] = system: Haemophilus influenzae; assay: Antibacterial activity against Beta-lactamase positive Haemophilus influenzae harboring fst1 mutant gene assessed as resistant isolates after 20 to 24 hrs by Etest method; summary of the method: as §5
[33] = system: Haemophilus influenzae; assay: Antibacterial activity against Beta-lactamase positive Haemophilus influenzae assessed as resistant isolates after 20 to 24 hrs by broth microdilution method; summary of the method: as §1
[34] = system: Haemophilus influenzae; assay: Antibacterial activity against Beta-lactamase negative ampicillin-resistant Haemophilus influenzae isolate with SSN motif mutation after 20 to 24 hrs by Etest method; summary of the method: as §5
[35] = system: Haemophilus influenzae; assay: Antibacterial activity against Beta-lactamase negative ampicillin-resistant Haemophilus influenzae isolate with SSN motif mutation after 20 to 24 hrs by disk diffusion method using <=29 mm disk
Summary of the method: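 Disk diffusion per CLSI on HTM base with HTM supplement and yeast extract (5%). Inoculum McFarland 0.5. Incubation 20 to 24 h at 35°C in 5% CO2. Cefixime disk 5 µg. Isolates genotyped for ftsI (SSN motif) by PCR and sequencing. Zone diameter measured.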

[36] = system: Haemophilus influenzae; assay: Antibacterial activity against Beta-lactamase negative ampicillin-resistant Haemophilus influenzae isolate with SSN motif mutation after 20 to 24 hrs by broth microdilution method; summary of the method: as §1

SMILES | Activity [1] [%] | Activity [5] [%] | MIC50 [6] [µg/mL] | MIC90 [6] [µg/mL] | MIC50 [7] [µg/mL] | MIC90 [7] [µg/mL] | Activity [10] [%] | MIC50 [13] [µg/mL] | MIC90 [13] [µg/mL] | Activity [15] [%] | MIC50 [16] [µg/mL] | MIC90 [16] [µg/mL] | Activity [17] [%] | MIC50 [18] [µg/mL] | MIC90 [18] [µg/mL] | MIC50 [19] [µg/mL] | MIC90 [19] [µg/mL] | Activity [20] [%] | Activity [21] [%] | MIC50 [23] [µg/mL] | other results
CC1(C)S[C@@H]2[C@H](NC(=O)[C@H](N)c3ccc(O)cc3)C(=O)N2[C@H]1C(=O)O [AMOXICILLIN] | 20.6 | 100 | 1 (≈ 2.74 µM) | 2 (≈ 5.47 µM) | 0.5 (≈ 1.37 µM) | 0.5 (≈ 1.37 µM) | 0 | 2 (≈ 5.47 µM) | 4 (≈ 10.9 µM) | 100 | 4 (≈ 10.9 µM) | 16 (≈ 43.8 µM) | 85 | ≥ 64 | ≥ 64 | 0.5 (≈ 1.37 µM) | 0.5 (≈ 1.37 µM) | 5 | 67.6 | 32 (≈ 87.6 µM) | MIC [2]: 0.5 µg/mL; MIC [3]: ≥ 32 µg/mL; MIC [4]: 0.25 µg/mL; MIC [7]: 0.5 µg/mL (≈ 1.37 µM); MIC [8]: 0.5 µg/mL; MIC [9]: 1 µg/mL; MIC [11]: 0.25 µg/mL; MIC [12]: 0.25 µg/mL; MIC [14]: 0.25 µg/mL; MIC [22]: 0.5 µg/mL; MIC90 [23]: 64 µg/mL (≈ 175 µM); Activity [24]: 35.3%
CC1(C)S[C@@H]2[C@H](NC(=O)[C@H](N)c3ccccc3)C(=O)N2[C@H]1C(=O)O [AMPICILLIN] | 76.5 | 100 | 1 (≈ 2.86 µM) | 2 (≈ 5.72 µM) | ≤ 0.25 | 0.5 (≈ 1.43 µM) | 0 | 1 (≈ 2.86 µM) | 2 (≈ 5.72 µM) | 100 | 4 (≈ 11.4 µM) | 16 (≈ 45.8 µM) | 85 | ≥ 32 | ≥ 32 | 0.25 (≈ 0.715 µM) | 0.5 (≈ 1.43 µM) | 5 | 88.2 | 32 (≈ 91.6 µM) | MIC [3]: ≥ 32 µg/mL; MIC [7]: ≤ 0.25 µg/mL; MIC [25]: >=2 ug; MIC90 [23]: 64 µg/mL (≈ 183 µM); Activity [24]: 2.9%
N[C@@H](C(=O)N[C@@H]1C(=O)N2C(C(=O)O)=C(Cl)CS[C@H]12)c1ccccc1 [CEFACLOR ANHYDROUS] | 94.1 | 100 | 4 (≈ 10.9 µM) | 16 (≈ 43.5 µM) | 2 (≈ 5.44 µM) | 4 (≈ 10.9 µM) | 0 | 8 (≈ 21.8 µM) | 8 (≈ 21.8 µM) | 100 | 1 (≈ 2.72 µM) | 2 (≈ 5.44 µM) | 0 | 8 (≈ 21.8 µM) | 16 (≈ 43.5 µM) | 1 (≈ 2.72 µM) | 2 (≈ 5.44 µM) | 100 | 76.5 | 4 (≈ 10.9 µM) | Activity [26]: 0%; MIC50 [3]: 8 µg/mL (≈ 21.8 µM); MIC90 [3]: 16 µg/mL (≈ 43.5 µM); Activity [27]: 0%; Activity [28]: 80%; Activity [29]: 5.9%; MIC [16]: 1 µg/mL (≈ 2.72 µM); Activity [30]: 0%; Activity [31]: 73.3%; Activity [32]: 20%; Activity [33]: 5%; MIC90 [23]: 32 µg/mL (≈ 87 µM); Activity [24]: 0%
C=CC1=C(C(=O)O)N2C(=O)[C@@H](NC(=O)/C(=N\OCC(=O)O)c3csc(N)n3)[C@H]2SC1 [CEFIXIME] |  |  |  |  |  |  |  |  |  |  |  |  |  |  |  |  |  |  |  |  | MIC [34]: ≥ 0.5 µg/mL; MIC [35]: ≥ 0.5 µg/mL; MIC [36]: ≥ 0.5 µg/mL
